Bioassay records (PubChem BioAssay)
SF-1 act – SF-1 (human) activation. Q13285. CHO-K1 Gal4-SF-1 LBD luciferase reporter; % increase over DMSO SF-1-specific signal. hit rate 1.9% among 65,000. activation, % at 10 µM;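 active means activation above the mean activation of all tested compounds plus 3 SD, cut at about 50% in these data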
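Assay system – CHO-K1 cells with Gal4–hSF-1 LBD chimera plus Gal4-driven luciferase · Quantity – 4,000 cells per well · Times – compound added 1 h post-seeding, 20 h exposure at 37 °C, 5% CO2 · Measured by – luciferase light emission · Benchmarks – DMSO and mock-transfected background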
M1 antag – M1 muscarinic receptor (rat) antagonism; P08482; CHO-M1 cells, Fluo-4 calcium, ACh EC80 antagonist mode; stronger effect = lower value; B-score at 10 µM; hit rate 3.4% among 64,000; AID 628;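 active means calcium fluorescence response, raw or row-and-column corrected B-score, differing from the plate sample mean either way at a set confidence level, mostly lower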
RORA act – activates the human nuclear receptor RORA; P35398; activation, % at 10 µM; hit rate 1.5% among 65,000; AID 560; CHO-K1 Gal4-RORA LBD luciferase reporter, luminescence; percent increase over mock-subtracted basal signal;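 active means activation above the mean of all tested compounds plus 3 SD, cut at about 49% in these data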;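 further: 0% = DMSO-treated RORA cells and 100% = added signal equal to DMSO minus mock-transfected cells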
HePTP inh – inhibitors of human HePTP phosphatase. P35236. recombinant HePTP phosphatase activity, OD absorbance. inhibition, % at 20 µM. hit rate 0.64% among 110,000. AID 521; in the data active means inhibition above about 50%;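 further: plate controls were vehicle for no effect and reference inhibitor for full effect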
D1 allo mod – D1 dopamine receptor (human) allosteric modulation; P21728; B-score at 10 µM; hit rate 5.9% among 58,000; HEK293 D1, CRE-luciferase, dopamine EC30 potentiation; actives deviate in either direction;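 active means luminescence count or its row- and column-corrected plate score outside the 99.7% band of the plate's sample wells, on either side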
Target sequence (P21728 whole entry, looked up): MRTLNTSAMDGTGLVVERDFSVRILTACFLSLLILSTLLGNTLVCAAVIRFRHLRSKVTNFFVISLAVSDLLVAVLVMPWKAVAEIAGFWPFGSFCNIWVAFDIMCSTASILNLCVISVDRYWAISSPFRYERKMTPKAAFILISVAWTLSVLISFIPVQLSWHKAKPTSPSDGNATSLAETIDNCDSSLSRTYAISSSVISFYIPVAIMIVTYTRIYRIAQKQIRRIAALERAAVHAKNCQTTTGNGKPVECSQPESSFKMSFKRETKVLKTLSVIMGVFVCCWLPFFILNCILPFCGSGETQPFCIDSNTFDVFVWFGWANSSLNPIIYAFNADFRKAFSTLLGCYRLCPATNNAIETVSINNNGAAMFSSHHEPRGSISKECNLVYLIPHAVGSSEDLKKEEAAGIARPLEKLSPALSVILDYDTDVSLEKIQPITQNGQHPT
M1 ag – activates the M1 muscarinic receptor; CHO-M1 cells, Fluo-4 calcium fluorescence, agonist mode; stronger effect = higher value; B-score at 10 µM; hit rate 3% among 64,000;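 active means fluorescence rise, raw or as B-score row- and column-corrected plate score, outside the 99.7% band of its plate's samples, either direction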
Starred values were filed as active, the others as inactive; nt = no result given; ! = a repeat was not active. Compounds with a hit are over-represented: about 8.2% of the library has one in this group of screens.

SMILES	SF-1 act	M1 antag	RORA act	HePTP inh	D1 allo mod	M1 ag
O=C(CN(c1cccc([N+](=O)[O-])c1)S(=O)(=O)c1ccccc1)NCCSc1ccc(Cl)cc1	nt	nt	nt	-3	nt	nt
O=C1Nc2ccc(Br)cc2C1=Cc1nc2ccccc2c(=O)n1-c1ccc(C(=O)O)cc1	nt	nt	nt	13	nt	nt
N#Cc1cc2c(nc1SCC(O)CS(=O)(=O)Cc1ccccc1)CCCC2 (stereo not given)	-23	0.071	-11	-5	-3.6*	1.6
O=C(Nc1ccc(S(=O)(=O)N2CCCCCC2)cc1)c1ccco1	33	-0.088	63*	-2	0.015	-0.85
COc1ccc(C2=NO[C@@H]3C(=O)N(c4cccc(C)c4C)C(=O)[C@H]23)cc1OC	-12	0.91*	1	12	-0.44	0.24
COCCCNC(=O)c1cccc(OC)c1OC	8	0.4	6	0	-0.14	-0.25
CC(C)(C)c1ccc(-c2nc(C#N)c(NCc3ccncc3)o2)cc1	83*	-0.073	60*	7	2.7	-0.53
COc1cc(C2C(C#N)=C(N)Oc3cc(C)oc(=O)c32)ccc1OC(=O)N1CCOCC1 (stereo not given)	-4	nt	-2	3	-3.7*	nt
CCNC(=S)NNC(=O)CSc1nnc(-c2ccc(OC)c(OC)c2)n1-c1ccccc1	nt	nt	nt	11	nt	nt
O=C(Nc1ccc(NC(=O)C2CCCCC2)cn1)c1ccco1	20	-0.0023	7	9	-3.2*	0.018
CCOc1ccccc1N(CC(=O)N1CCCCCC1)S(C)(=O)=O	-3	1.4	2	-9	-3.8*	0.11
COc1c(Br)cc(Br)cc1/C=N/NC(=O)COc1ccccc1[N+](=O)[O-]	nt	nt	nt	12	nt	nt
CCOC(=O)c1ccc(N2NC(=O)/C(=C/c3cccc(OC)c3O)C2=O)cc1	nt	nt	nt	55*	nt	nt
COc1ccc(CNc2nc3nc(C)c(Cl)c(C)n3n2)cc1OC	18	-0.14	-16	2	6.2*	0.65
O=C(Nc1ccc2c(c1)OCO2)c1cccc(F)c1	21	0.18	52*	6	0.23	0.38
CCOC(=O)c1ccc(N2NC(=O)/C(=C/c3cc(Br)ccc3O)C2=O)cc1	nt	nt	nt	75*	nt	nt
Cc1ccc(-c2nc3cccnc3s2)cc1NC(=O)c1ccco1	59*	0.43	21	nt	-0.0088	-0.77
Cc1ccc2oc(Nc3nc(C)cc(C)n3)nc2c1	22	-0.049	52*	-2	0.14	-0.29
CSc1nc(N2CCOCC2)c2c3c(sc2n1)CCC3	-2	0.097	8	-12	8.5*	0.089
CC(=O)NC(CCS(C)(=O)=O)C(=O)Nc1cccc(C)c1C (stereo not given)	8	0.17	13	12	0.085	-0.78
N#Cc1c(NC(=O)c2cnn3c(C(F)(F)F)cc(-c4ccccc4)nc23)sc2c1CCCC2	nt	nt	nt	6	nt	nt
COc1ccc(CCn2nnnc2C(C(C)C)N2CCC(C(N)=O)CC2)cc1OC (stereo not given)	-13	0.71	-10	0	-1.4	0.47
CCn1c(SCC(N)=O)nc2ccccc2c1=O	-1	0.96	12	-4	nt	-0.14
CCC(=O)Nc1c(C#N)c2nc3ccccc3nc2n1-c1ccc(C)cc1	15	0.42	4	nt	1.9	4.3*
CC(C)=CC(=O)Nc1ccc2c(c1)OCO2	41	-0.017	8	4	-5.2*	1.3
SMILES	SF-1 act	M1 antag	RORA act	HePTP inh	D1 allo mod	M1 ag
c1c2c(cc3sc(N4CCOCC4)nc13)OCO2	58*	-0.41	34	5	nt	-0.76
CC1(C)CC(=O)C2=C(C1)Nc1ncnn1C2c1ccccn1 (stereo not given)	-9	0.42	1	2	-1.3	-0.45
O=C(Nc1ccc2oc(-c3ccccc3)nc2c1)c1ccc(-c2ccc([N+](=O)[O-])cc2)o1	nt	nt	nt	101*	nt	nt
O=C(Nc1ccc(-c2nc3ccccc3[nH]2)cc1)c1cccs1	nt	nt	nt	2	nt	nt
O=C(NCc1cccs1)c1cc2c(s1)-c1ccccc1OC2	36	0.28	53*	10	-3.5	0.84
CC1(C)Cc2c(sc3nc(CC(N)=O)n(Cc4ccccc4)c(=O)c23)CO1	nt	nt	nt	3	nt	nt
CCc1ccc(S(=O)(=O)NC(CC(=O)O)c2ccccc2)cc1 (stereo not given)	7	-0.56	2	10	-6.5*	0.068
CCSc1nc(-c2cccs2)nc2c1c(=O)n(C)c(=O)n2C	2	0.53	5	5	0.52	0.58
CN(C)S(=O)(=O)c1ccc(C(=O)NCc2ccccc2)cc1	-3	0.61	12	-3	0.74	0.89
Cc1ccc(-c2nc3ncccn3c2Nc2ccc3c(c2)OCO3)o1	14	-0.19	7	4	0.019	0
Brc1ccc(-c2nc(-c3ccncc3)no2)o1	50*	0.95	27	6	0.78	1.4
O=C(NCCCN1CCCCCC1)c1ccc2c(c1)NC(=O)C(N1CCOCC1)S2 (stereo not given)	-8	-1.3	10	-8	-0.19	-0.036
CC(C)c1cc(C(=O)Nc2sc3c(c2C#N)CCC3)no1	46	0.092	76*	-3	-0.43	-0.95
COc1ccc(-n2cnc3c(sc4nccc(N(C)C)c43)c2=O)cc1	-5	-0.18	-15	105*!	-0.61	0.03
C=C(C)CNC(=S)Nc1ccccn1	nt	nt	nt	103*	nt	nt
COCCn1c(C)nc2oc3ccc(Br)cc3c(=O)c2c1=O	-4	1.9*	-4	9	-0.24	0.37
Cc1cccc(NC(=O)c2cc3ccccc3o2)c1	90*	0.64	26	3	-2.2	0.18
CCN1CC2=C(OC(N)=C(C#N)C2c2cccs2)/C(=C/c2cccs2)C1 (stereo not given)	-10	-0.21	-19	5	-2.7*	0.62
Cc1ccc(C(=O)Nc2ccc3c(c2)ncn3C)cc1	38	0.035	52*	6	-1.9	1.3
CCOc1ccc(-c2nnc3sc(-c4ccccc4OC)nn23)cc1	7	-0.49	-7	3	nt	-0.81
CC(=O)CCc1c(C)c2ccccc2[nH]c1=S	nt	nt	nt	-16	nt	nt
Cc1cc(C(=O)Nc2cccc(C(=O)O)c2)oc1C	-69	-0.53	-74	7	-4.4*	0.33
CCOC(=O)c1c(NC(=O)c2ccc(S(=O)(=O)N3CCCCCC3)cc2)sc2c1CCC2	nt	nt	nt	4	nt	nt
COc1cccc(Nc2c(F)c(F)c(F)c(F)c2C(=O)O)c1	16	0.13	-7	2	0.17	-0.35
COC(=O)c1cccc(NC(=O)CSc2nc3cccnc3n2C)c1	36	-1.8	82*	-8	-0.16	-0.2
SMILES	SF-1 act	M1 antag	RORA act	HePTP inh	D1 allo mod	M1 ag
CCCOc1cccc(C(=O)Nc2sc(CC)cc2C(=O)OC)c1	nt	nt	nt	-14	nt	nt
COC(=O)c1ccc(NC(=O)C2CCCO2)cc1 (stereo not given)	20	-0.2	20	4	-0.011	-0.061
COc1c(C)cccc1C(=O)Nc1ccc(CN2CCOCC2)cc1	62*	-0.069	37	6	-1.4	-0.54
O=C(NC1CCS(=O)(=O)C1)c1ccc(Br)cc1 (stereo not given)	nt	nt	nt	-13	nt	nt
O=S(=O)(Nc1ccccn1)c1ccc(C2CCCCC2)cc1	-2	nt	-15	4	0.5	nt
COC(=O)c1cc(NC(=O)c2ccc3c(c2)OCCO3)cc(C(=O)OC)c1	nt	nt	nt	2	nt	nt
Cn1c(=O)n(CCN2CCOCC2)c(=O)c2c1nc1n2CCCN1c1ccccc1	9	-0.3	19	-5	0.003	0.085
Cc1cccc(-n2c(SCC(=O)Nc3ccc4c(c3)OCO4)nnc2-c2ccoc2C)c1	0	-0.22	-12	1	-3.4*	-0.33
CCOC(=O)CSc1ncnc2c1cnn2-c1ccc(Cl)cc1	12	-0.015	6	-5	-0.4	-0.52
COCC(=O)n1nc(NCc2ccc(OC)cc2)nc1NCc1ccc(OC)cc1	0	1.2	-18	9	1.5	0.82
